The source of these data is article PMC9087257 (The Journal of International Medical Research, 2022).

The subject of one data set is N-cadherin. Nature of the data set: Western blotting, N-cadherin level. Type of data set: cell-based. The settings on record: NCI-H460 cells, 48 h, Western blot. The gist of the method: (§1)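 Western blot: NCI-H460 cells treated 48 h with three test-compound concentrations; 5 × 10^6 cells lysed in RIPA, run on SDS-PAGE and transferred to PVDF. Membranes blocked in 5% defatted milk. Anti-E-cadherin or anti-N-cadherin (1:10000) at 4°C for 12 h; anti-GAPDH (1:50000) 2 h at 25°C as internal control. ECL detection; bands quantified against the control group; mean ± SEM.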
(A western blot detects proteins with antibodies after separation by electrophoresis.)

For the next data set, the target named is ALK (Homo sapiens, UniProt Q9UM73). Nature of the data set: ELISA kinase assay, ALK. The class given is biochemical. Summed up: (§2)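 Tyrosine kinase ELISA: ATP in kinase reaction buffer, then test compound diluted in DMSO (DMSO as negative control). Reaction started by adding purified kinase and incubated 1 h at 37°C. Plate washed three times with 1 mM PBS (pH 7.5), then HRP-conjugated goat anti-mouse IgG added for 30 min at 37°C. Washed again and read by spectrophotometer.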
(In general: An ELISA detects its analyte on a solid surface through an enzyme-linked reagent.)

A short description of data set [1]: MTT cytotoxicity against normal cells BEAS2B. The settings on record: human, BEAS2B cells (normal human epithelium cells). The class given is cell-based. Summed up:
(§3)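 MTT viability: cells grown in RPMI-1640 with 10% FBS and penicillin-streptomycin, seeded in 24-well plates and held 24 h at 37°C, 5% CO2. Test compound added over a range of concentrations: 48 h for the cancer-line panel; three treatment durations for NCI-H460, NCI-H3122, HCC-44 and BEAS2B. MTT added for 2 h at 37°C, formazan dissolved in DMSO with 30 min shaking, absorbance read. Mean ± SEM.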

Data set [2] relates to NCI-H460 cells. Briefly: MTT cell viability assay, NCI-H460. Type of data set: cell-based. The settings on record: Homo sapiens, NCI-H460, read-out: IC50 against NCI-H460 cells. The gist of the method:
as §3

The target of the next data set is FGFR1 (Homo sapiens, UniProt P11362). Nature of the data set: ELISA kinase assay, FGFR1. Type of data set: biochemical. The gist of the method: as §2
The target of a further data set is EGFR (Homo sapiens, UniProt P00533). Nature of the data set: ELISA kinase assay, EGFR. The class given is biochemical. Summed up: as §2
The target of a further data set is TRKA (Homo sapiens, UniProt P04629). Briefly: ELISA kinase assay, TRKA. The class given is biochemical. The gist of the method:
as §2

The target of the next data set is PDGFRα (Homo sapiens, UniProt P16234). Briefly: ELISA kinase assay, PDGFRα. Type of data set: biochemical. The gist of the method: as §2
Another data set concerns the target c-Met kinase (Homo sapiens, UniProt P08581). Briefly: ELISA kinase assay, c-Met. Type of data set: biochemical.
The subject of data set [3] is NCI-H460 cells. Nature of the data set: Transwell migration assay. Type of data set: cell-based. The note with it: 48 h. The gist of the method: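 Transwell migration with NCI-H460 cells, at three test-compound concentrations. Cells seeded in the upper chamber in serum-free RPMI-1640; lower chamber held RPMI-1640 with 10% FBS. After 48 h at 37°C, 5% CO2, cells were fixed and haematoxylin-stained, and migrated cells were counted.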

The subject of another data set is NCI-H3122 cells. Nature of the data set: MTT cell viability assay, NCI-H3122. The class given is cell-based. The settings on record: Homo sapiens, NCI-H3122, read-out: IC50 against NCI-H3122 cells. The gist of the method:
as §3

The next data set relates to E-cadherin. Nature of the data set: Western blotting, E-cadherin level. Type of data set: cell-based. The settings on record: NCI-H460 cells, 48 h, Western blot. The gist of the method: as §1
Data set [4] relates to TE-11, SK-BR-3, HO-8910, QGY-7701, SHG-44, HCC-44, COLO-320, SH-SY5Y and SW579 cells. Briefly: MTT cell viability, panel of nine cancer cell lines. Type of data set: cell-based. The settings on record: 48 h.
A further data set relates to HCC-44 cells. Nature of the data set: MTT cell viability assay, HCC-44. The settings on record: for antiproliferative efficacy against HCC-44 cells: 48 h, MTT. The class given is cell-based. The gist of the method:
as §3
For orientation: Tetrazolium assays rely on reduction of a dye to a coloured formazan, in cell work by metabolically active cells.

Data set [5] has as its system NCI-H460 cells. Briefly: Wound healing assay. The class given is cell-based. The note with it: 75 nM, 150 nM and 300 nM, 48 h.
The next data set concerns NCI-H460 xenograft. Nature of the data set: NCI-H460 xenograft study. Type of data set: in vivo, BALB/c nude mice. The gist of the method: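 BALB/c nude mice (4 weeks, 18–21 g) carried NCI-H460 xenografts and were housed at 26–28°C on a 13 h/11 h light cycle. At tumour volume 100 mm3, mice were randomised, 5 per group, to water vehicle or 50 mg/kg test compound intragastrically every 3 days for 16 days. Tumours were then excised and weighed; heart, liver, spleen, lung and kidney taken for H&E.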

EGFR, sequence (P00533 25-1210): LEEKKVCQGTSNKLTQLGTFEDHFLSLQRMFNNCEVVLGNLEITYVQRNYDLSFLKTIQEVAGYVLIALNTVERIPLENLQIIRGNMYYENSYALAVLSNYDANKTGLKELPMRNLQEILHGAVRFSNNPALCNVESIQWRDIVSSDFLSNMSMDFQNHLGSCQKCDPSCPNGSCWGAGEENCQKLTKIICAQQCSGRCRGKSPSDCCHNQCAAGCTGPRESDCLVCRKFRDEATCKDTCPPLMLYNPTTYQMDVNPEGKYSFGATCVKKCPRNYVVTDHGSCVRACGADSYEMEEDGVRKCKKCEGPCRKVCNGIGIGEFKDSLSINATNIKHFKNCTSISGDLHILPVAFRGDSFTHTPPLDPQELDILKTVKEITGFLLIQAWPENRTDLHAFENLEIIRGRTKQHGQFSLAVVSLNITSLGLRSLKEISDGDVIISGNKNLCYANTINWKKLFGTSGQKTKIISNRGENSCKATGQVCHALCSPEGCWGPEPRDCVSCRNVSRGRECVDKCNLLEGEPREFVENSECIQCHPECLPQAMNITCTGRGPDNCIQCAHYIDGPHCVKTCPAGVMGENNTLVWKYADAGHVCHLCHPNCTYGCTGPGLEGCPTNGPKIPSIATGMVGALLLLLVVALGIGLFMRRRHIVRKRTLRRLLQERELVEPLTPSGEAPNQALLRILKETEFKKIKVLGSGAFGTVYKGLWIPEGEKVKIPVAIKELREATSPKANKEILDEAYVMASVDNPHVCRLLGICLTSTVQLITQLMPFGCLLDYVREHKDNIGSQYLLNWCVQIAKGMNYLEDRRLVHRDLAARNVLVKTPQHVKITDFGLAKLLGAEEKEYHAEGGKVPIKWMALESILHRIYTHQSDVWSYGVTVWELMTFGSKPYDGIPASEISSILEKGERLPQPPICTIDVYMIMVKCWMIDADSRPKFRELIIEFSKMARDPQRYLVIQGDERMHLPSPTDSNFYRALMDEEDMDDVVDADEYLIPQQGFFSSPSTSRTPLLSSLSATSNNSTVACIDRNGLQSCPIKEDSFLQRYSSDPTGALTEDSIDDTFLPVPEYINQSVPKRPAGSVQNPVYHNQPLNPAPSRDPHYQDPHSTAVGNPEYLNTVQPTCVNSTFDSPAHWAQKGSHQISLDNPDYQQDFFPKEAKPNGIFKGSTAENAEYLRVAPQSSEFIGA
PDGFRα, sequence (P16234 24-1089): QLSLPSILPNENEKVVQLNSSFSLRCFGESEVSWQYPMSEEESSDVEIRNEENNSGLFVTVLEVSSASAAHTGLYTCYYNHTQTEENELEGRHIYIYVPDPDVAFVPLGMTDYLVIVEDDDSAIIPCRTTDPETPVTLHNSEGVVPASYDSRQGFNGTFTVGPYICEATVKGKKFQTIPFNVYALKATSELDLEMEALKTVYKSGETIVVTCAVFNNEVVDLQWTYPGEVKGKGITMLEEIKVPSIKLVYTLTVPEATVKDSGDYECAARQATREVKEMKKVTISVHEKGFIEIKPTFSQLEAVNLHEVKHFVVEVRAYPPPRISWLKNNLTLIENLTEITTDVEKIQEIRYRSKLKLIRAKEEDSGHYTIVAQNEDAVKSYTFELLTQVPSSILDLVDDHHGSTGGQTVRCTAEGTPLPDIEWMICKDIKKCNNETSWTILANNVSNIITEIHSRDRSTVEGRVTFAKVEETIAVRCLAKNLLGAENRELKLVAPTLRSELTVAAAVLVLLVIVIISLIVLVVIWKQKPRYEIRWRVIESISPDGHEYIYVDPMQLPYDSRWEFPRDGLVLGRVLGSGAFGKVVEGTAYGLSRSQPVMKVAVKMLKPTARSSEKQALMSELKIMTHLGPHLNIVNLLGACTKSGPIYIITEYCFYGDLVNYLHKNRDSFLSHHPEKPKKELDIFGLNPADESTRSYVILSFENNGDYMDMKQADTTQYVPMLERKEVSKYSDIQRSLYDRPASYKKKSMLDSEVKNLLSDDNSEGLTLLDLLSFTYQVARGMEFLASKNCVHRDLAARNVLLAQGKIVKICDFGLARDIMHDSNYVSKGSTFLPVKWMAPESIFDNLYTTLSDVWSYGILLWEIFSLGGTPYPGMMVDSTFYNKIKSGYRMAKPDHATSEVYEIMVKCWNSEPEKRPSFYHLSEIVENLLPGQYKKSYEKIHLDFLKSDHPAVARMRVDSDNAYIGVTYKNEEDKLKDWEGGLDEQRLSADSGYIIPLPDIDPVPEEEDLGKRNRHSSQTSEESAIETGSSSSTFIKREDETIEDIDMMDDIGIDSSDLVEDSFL
TRKA, sequence (P04629 33-796): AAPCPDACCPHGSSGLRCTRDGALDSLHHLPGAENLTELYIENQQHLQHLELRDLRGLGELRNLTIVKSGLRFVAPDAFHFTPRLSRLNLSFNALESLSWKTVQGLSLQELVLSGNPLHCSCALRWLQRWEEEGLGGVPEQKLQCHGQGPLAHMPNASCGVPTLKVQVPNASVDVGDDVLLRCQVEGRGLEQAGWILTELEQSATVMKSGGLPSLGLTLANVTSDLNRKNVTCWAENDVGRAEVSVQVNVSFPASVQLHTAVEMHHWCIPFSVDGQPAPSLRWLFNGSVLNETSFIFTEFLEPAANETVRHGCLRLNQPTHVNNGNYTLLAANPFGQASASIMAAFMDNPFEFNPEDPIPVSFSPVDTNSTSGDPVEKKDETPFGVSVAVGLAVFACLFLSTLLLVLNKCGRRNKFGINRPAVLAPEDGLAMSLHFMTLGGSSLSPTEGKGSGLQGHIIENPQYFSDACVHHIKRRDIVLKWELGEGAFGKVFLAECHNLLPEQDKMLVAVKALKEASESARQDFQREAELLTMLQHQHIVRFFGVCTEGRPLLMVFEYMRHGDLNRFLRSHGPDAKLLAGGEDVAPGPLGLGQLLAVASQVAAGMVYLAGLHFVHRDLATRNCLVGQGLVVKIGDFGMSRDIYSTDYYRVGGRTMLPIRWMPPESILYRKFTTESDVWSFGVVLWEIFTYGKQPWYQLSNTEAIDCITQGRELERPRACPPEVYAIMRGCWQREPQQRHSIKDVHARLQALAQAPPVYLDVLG
c-Met kinase, sequence (P08581 25-1390): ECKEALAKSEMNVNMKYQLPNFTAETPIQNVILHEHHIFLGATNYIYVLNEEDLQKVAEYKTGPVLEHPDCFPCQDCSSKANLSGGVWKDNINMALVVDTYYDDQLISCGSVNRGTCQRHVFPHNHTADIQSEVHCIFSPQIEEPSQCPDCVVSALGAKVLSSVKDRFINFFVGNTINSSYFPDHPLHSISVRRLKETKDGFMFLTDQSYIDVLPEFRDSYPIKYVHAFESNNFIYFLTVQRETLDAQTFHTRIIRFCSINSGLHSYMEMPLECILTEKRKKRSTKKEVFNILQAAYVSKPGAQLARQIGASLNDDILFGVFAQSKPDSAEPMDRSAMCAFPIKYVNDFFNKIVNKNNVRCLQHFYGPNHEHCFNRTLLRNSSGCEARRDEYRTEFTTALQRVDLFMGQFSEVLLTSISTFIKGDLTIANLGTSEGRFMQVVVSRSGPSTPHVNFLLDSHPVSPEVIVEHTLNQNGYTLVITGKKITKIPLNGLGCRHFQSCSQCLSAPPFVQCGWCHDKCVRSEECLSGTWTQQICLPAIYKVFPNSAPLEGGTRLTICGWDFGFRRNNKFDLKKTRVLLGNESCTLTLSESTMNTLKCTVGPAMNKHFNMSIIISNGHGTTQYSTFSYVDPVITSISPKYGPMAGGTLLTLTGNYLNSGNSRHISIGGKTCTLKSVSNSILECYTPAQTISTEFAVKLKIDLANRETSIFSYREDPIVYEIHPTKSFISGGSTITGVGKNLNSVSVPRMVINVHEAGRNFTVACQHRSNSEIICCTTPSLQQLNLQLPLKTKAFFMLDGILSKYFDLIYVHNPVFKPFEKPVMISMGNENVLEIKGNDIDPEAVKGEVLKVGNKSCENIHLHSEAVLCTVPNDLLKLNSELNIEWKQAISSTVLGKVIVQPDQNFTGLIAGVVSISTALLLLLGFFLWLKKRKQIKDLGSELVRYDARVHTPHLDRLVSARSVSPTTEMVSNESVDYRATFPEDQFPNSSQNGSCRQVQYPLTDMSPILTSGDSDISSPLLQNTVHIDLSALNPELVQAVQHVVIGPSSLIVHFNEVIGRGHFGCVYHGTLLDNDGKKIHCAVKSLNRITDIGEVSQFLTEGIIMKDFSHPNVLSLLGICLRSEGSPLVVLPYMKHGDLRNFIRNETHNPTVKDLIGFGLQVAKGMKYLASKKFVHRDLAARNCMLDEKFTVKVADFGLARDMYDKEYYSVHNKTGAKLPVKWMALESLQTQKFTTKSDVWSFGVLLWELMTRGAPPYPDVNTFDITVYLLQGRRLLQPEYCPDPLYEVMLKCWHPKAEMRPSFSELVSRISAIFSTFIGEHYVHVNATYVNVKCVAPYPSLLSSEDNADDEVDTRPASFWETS

Regarding `O=C(/C=C/c1ccc(Br)cc1)c1ccc(OCCCSc2nncs2)cc1` [ZW97, (E)-1-(4-(3-((1,3,4-thiadiazol-2-yl)thio)propoxy)phenyl)-3-(4-bromophenyl)prop-2-en-1-one], the “level of N-cadherin” value with N-cadherin is listed as “downregulated”. For the same compound, the concentration for half-maximal inhibition (IC50) (usually the point on the concentration scale where inhibition reaches its midpoint) against ALK was > 1500 nM; in data set [1] it was > 64000 nM; with NCI-H460 cells [2], 150 nM; at FGFR1, > 1500 nM; on EGFR, > 1500 nM; against TRKA, > 1500 nM. Moreover, the IC50 was > 1500 nM against PDGFRα; 27.96 ± 0.14 nM against c-Met kinase; 1170 nM in the data set with NCI-H3122 cells; 2060 nM with HCC-44 cells (Homo sapiens, HCC44, read-out: IC50 against HCC-44 cells). For the same compound, the “cell migration (transwell)” value in the data set with NCI-H460 cells [3] is “hindered NCI-H460 cell migration”. For the same compound, the “level of E-cadherin” value in the data set on E-cadherin was “upregulated”. Besides, the “antiproliferative activity in nine cancer cell lines” value in [4] was “antiproliferative activity against all nine cancer cell lines”. For the same compound, the figures for the “antiproliferative efficacy against HCC-44 cells” value in the data set with HCC-44 cells (4 μM) and in the data set with HCC-44 cells (8 μM) were “approximately 65.7%” and ~88.3%, respectively. The wound healing result with NCI-H460 cells [5] is “inhibited the wound healing in a concentration dependent manner”. For the same compound, in the data set with NCI-H460 xenograft (50 mg/kg intragastric for 16 days), the subcutaneous tumour growth entry is listed as “suppressed NCI-H460 subcutaneous tumour growth”. Further, the mouse body weight result with NCI-H460 xenograft (50 mg/kg intragastric for 16 days, compared with control) is listed as “did not significantly decrease the mouse body weight”. For the same compound, the “inhibitory rate (tumour weight)” value in the data set with NCI-H460 xenograft (day 16, 50 mg/kg intragastric once every 3 days, versus vehicle group) is reported as 61.58%.
